Results taken from ChEMBL document CHEMBL4265982, “Hybrid compounds from chalcone and 1,2-benzothiazine pharmacophores as selective inhibitors of alkaline phosphatase isozymes” (Eur J Med Chem, 2018).
Active and inactive are the calls of the source. The calls are words filed in the database; no cut-off is given here.

Tests used:
[1] = molecular target: T1, Alkaline phosphatase, tissue-nonspecific isozyme (Homo sapiens, UniProt P05186); experiment: Inhibition of human TNAP expressed in African green monkey COS7 cell membranes using CDP-star as substrate pretreated for 5 to 10 mins followed by substrate addition and measured after 15 to 20 mins by […]
T1 sequence (P05186 whole entry): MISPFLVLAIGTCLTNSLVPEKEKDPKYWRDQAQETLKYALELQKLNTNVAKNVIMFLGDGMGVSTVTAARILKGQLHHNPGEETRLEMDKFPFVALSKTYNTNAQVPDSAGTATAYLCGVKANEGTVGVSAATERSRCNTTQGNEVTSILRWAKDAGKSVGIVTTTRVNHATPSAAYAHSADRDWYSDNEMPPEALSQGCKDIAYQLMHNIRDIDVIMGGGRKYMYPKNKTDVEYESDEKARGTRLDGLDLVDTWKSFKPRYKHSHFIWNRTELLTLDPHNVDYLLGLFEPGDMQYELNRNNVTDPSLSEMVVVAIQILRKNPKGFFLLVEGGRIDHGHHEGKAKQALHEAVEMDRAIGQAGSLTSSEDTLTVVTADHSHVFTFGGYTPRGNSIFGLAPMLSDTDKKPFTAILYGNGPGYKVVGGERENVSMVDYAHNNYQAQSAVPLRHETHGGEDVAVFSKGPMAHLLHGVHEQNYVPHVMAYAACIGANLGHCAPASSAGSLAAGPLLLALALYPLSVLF

[2] = molecular target: T2, Intestinal-type alkaline phosphatase (Homo sapiens, UniProt P09923); experiment: Inhibition of human IAP expressed in African green monkey COS7 cell membranes using CDP-star as substrate pretreated for 5 to 10 mins followed by substrate addition and measured after 15 to 20 mins by […]
Summary of the method: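 Enzyme from transfected COS-7 lysates (h-TNAP 46 ng/well, h-IAP 57 ng/well), stored with 7.5% glycerol at -80 °C. Inhibitor tested up to 200 μM, final DMSO 1%, in 3 M DEA pH 9.8 with 2.5 mM MgCl2 and 0.05 mM ZnCl2. Preincubation 37 °C for 5–10 min, then CDP-Star added. Luminescence read after 15–20 min. IC50 from curve fitting, mean ± SEM, n = 3.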
Target sequence in this assay (P09923 whole entry): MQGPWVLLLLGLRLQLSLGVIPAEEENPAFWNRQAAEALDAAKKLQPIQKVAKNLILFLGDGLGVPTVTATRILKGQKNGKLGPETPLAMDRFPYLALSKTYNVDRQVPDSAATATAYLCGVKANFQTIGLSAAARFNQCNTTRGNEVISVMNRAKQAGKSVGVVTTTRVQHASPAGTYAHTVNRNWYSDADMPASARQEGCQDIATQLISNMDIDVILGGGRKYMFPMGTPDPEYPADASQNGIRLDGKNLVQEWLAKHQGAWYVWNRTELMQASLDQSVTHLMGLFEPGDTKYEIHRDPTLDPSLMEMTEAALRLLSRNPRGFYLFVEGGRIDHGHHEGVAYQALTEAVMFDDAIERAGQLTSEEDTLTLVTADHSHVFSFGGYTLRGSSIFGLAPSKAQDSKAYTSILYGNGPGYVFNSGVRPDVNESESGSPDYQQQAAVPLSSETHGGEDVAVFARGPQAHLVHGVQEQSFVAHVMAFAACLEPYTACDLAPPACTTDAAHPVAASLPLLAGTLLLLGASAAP

[3] = organism: Homo sapiens; experiment: Selectivity index, ratio of IC50 for human TNAP expressed in African green monkey COS7 cell membranes to IC50 for human IAP expressed in African green monkey COS7 cell membranes
Summary of the method: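 Ratio of IC50 at h-TNAP to IC50 at h-IAP. Each IC50 is from the CDP-Star luminescence assay on lysates of transfected COS-7 cells, pH 9.8 DEA buffer. Index > 1 means selectivity for h-IAP; < 1 means selectivity for h-TNAP.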

[4] = system: HeLa; experiment: Cytotoxicity against human HeLa cells assessed as cell growth inhibition at 100 uM after 24 hrs by MTT assay; type: functional; settings: read-out: GI
Summary of the method: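 HeLa cells seeded overnight at 2.5 × 10⁴ cells/mL, then exposed to compound (final 100 μM) for 24 h at 37 °C. MTT (5 μg/well) added for 4 h, then solubilised with 50% isopropanol/10% SDS. OD read at 570 nm minus 690 nm background. Percent inhibition relative to untreated control; triplicate, mean of three independent experiments ± SEM.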

[5] = molecular target: T2, Intestinal-type alkaline phosphatase; experiment: Competitive inhibition of human IAP expressed in African green monkey COS7 cell membranes up to 1.5 uM using CDP-star as substrate pretreated for 5 to 10 mins followed by substrate addition and measured after 15 to 20 mins by double reciprocal plot analysis
Target sequence in this assay (P09923 whole entry, looked up): as the sequence (P09923 whole entry) above

[6] = molecular target: T3, Alkaline phosphatase, tissue-nonspecific isozyme (Homo sapiens) (UniProt P05186); experiment: Non-competitive inhibition of human TNAP expressed in African green monkey COS7 cell membranes up to 0.3 uM using CDP-star as substrate pretreated for 5 to 10 mins followed by substrate addition and measured after 15 to 20 mins by double reciprocal plot analysis
T3 sequence (whole entry): T1 sequence (P05186 whole entry)
Summary of the method: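 Kinetics: double reciprocal plots of initial velocity versus CDP-Star concentration at several inhibitor concentrations. Enzyme is lysate of COS-7 cells transfected with h-TNAP plasmid (lipofectamine, 5 h, 37 °C, harvested 40–72 h). Buffer 3 M DEA pH 9.8, 2.5 mM MgCl2, 0.05 mM ZnCl2. Preincubation 5–10 min at 37 °C, luminescence read 15–20 min after substrate.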

[7] = molecular target: T3, Alkaline phosphatase, tissue-nonspecific isozyme (Homo sapiens); experiment: Potency index, ratio of levamisole IC50 to test compound IC50 for human TNAP

Compound | IC50 [1] [µM] | IC50 [2] [µM] | Ratio IC50 [3] | inhibition [5] | inhibition [6] | Ratio IC50 [7] | inhibition of growth at 100 µM [4] [%]
c1ccc([C@H]2CN3CCSC3=N2)cc1 [LEVAMISOLE] | – | > 200 | – | – | – | – | –
Cc1ccccc1/C=C1\NS(=O)(=O)c2ccccc2C1=O | 2.36 | 3.75 | 0.6 | – | – | – | 7
O=C1/C(=C/c2cccc(O)c2)NS(=O)(=O)c2ccccc21 | 3.57 | 1.21 | 3 | – | – | – | 15
COc1ccccc1/C=C1\NS(=O)(=O)c2ccccc2C1=O | 2.59 | 1.24 | 2.1 | – | – | – | 17
O=C1/C(=C/c2cccc(Br)c2)NS(=O)(=O)c2ccccc21 | > 200 | 2.55 | > 26 | – | – | – | 65
O=C1/C(=C/c2c(F)cccc2F)NS(=O)(=O)c2ccccc21 | 1.53 | 10.6 | 0.1 | – | – | – | 17
O=C1/C(=C/c2ccccc2Br)NS(=O)(=O)c2ccccc21 | > 200 | 7.43 | > 1 | – | – | – | 53
COc1cccc(/C=C2\NS(=O)(=O)c3ccccc3C2=O)c1 | > 200 | 1.04 | > 190 | Active | – | – | 39
N[C@@H](Cc1ccccc1)C(=O)O [PHENYLALANINE] | > 200 | – | > 2 | – | – | – | –

Now from value to molecule, other results behind:

IC50 [1] [µM] | IC50 [2] [µM] | Ratio IC50 [3] | inhibition [5] | inhibition [6] | Ratio IC50 [7] | Compound | inhibition of growth at 100 µM [4] [%]
4.04 | 1.53 | 2.6 | – | – | – | COc1ccc(/C=C2\NS(=O)(=O)c3ccccc3C2=O)cc1 | 11
0.66 | 1.78 | 0.4 | – | – | – | O=C1/C(=C/c2ccccc2)NS(=O)(=O)c2ccccc21 | 19
> 200 | 3.77 | > 50 | – | – | – | O=C1/C(=C/c2cccc(Cl)c2)NS(=O)(=O)c2ccccc21 | 64
1.43 | 3.69 | 0.4 | – | – | – | O=C1/C(=C/c2ccc(Br)cc2)NS(=O)(=O)c2ccccc21 | 59
1.35 | 3.06 | 0.4 | – | – | – | O=C1/C(=C/c2ccc(F)cc2)NS(=O)(=O)c2ccccc21 | 41
0.25 | 4.35 | 0.1 | – | Active | 80 | O=C1/C(=C/c2ccc(Cl)cc2)NS(=O)(=O)c2ccccc21 | 55
> 200 | 4.96 | > 53 | – | – | – | O=C1/C(=C/c2ccc(Cl)cc2Cl)NS(=O)(=O)c2ccccc21 | 59
3.19 | 9.93 | 0.3 | – | – | – | O=C1/C(=C/c2cccc(F)c2)NS(=O)(=O)c2ccccc21 | 53
